# From ChEMBL document CHEMBL5058577, “EUbOPEN Chemogenomics Library 2 (Multiplex)” (2022)
# System: HEK-293T
# Test: Multiplex assay against HEK293T
# Type: toxicity, cell-based
# Conditions: human
# Summary of the method: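 With compound added, live cells were imaged on a CQ1 microscope at 37°C and 5% CO2; staining with Hoechst33342, BioTracker Green Microtubule Cytoskeleton Dye, MitoTracker Red and Annexin V Alexa Fluor 680 had been done at seeding. The CellPathfinder machine-learning gating scheme split cells into Hoechst high-intensity objects or normal cells, normal cells into healthy, pyknosed or fragmented nuclei, and pyknosed cells into mitotic or apoptotic. The tubulin, mitochondrial-mass and membrane-permeability phenotypes are per cents of healthy-nucleus cells.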
# [1] = 12 h, 1 µM, compound concentration 1 uM, replicate 1
# [2] = 12 h, 1 µM, compound concentration 1 uM, replicate 2
# [3] = 12 h, 10 µM, compound concentration 10 uM, replicate 1
# [4] = 12 h, 10 µM, compound concentration 10 uM, replicate 2
# [5] = 24 h, 1 µM, compound concentration 1 uM, replicate 1
# [6] = 24 h, 1 µM, compound concentration 1 uM, replicate 2
# [7] = 24 h, 10 µM, compound concentration 10 uM, replicate 1
# [8] = 24 h, 10 µM, compound concentration 10 uM, replicate 2
# [9] = 48 h, 1 µM, compound concentration 1 uM, replicate 1
# [10] = 48 h, 1 µM, compound concentration 1 uM, replicate 2
# [11] = 48 h, 10 µM, compound concentration 10 uM, replicate 1
# [12] = 48 h, 10 µM, compound concentration 10 uM, replicate 2
compound,measurement,setting,value
Cc1sc2c(c1C)C(c1ccc(Cl)cc1)=N[C@H](CC(=O)OC(C)(C)C)c1nnc(C)n1-2,Population Apoptotic (%),[1],40%
same,Population Fragmented Nuclei (%),[1],8%
same,Population Healthy Nuclei (%),[1],80%
same,Population Hoechst High Intensity Objects (%),[1],8%
same,Population Membrane Permeable-Phenotype (%),[1],0%
same,Population Mitochondria Different-Phenotype (%),[1],49%
same,Population Mitotic Cells (%),[1],60%
same,Population Normal (%),[1],91%
same,Population Pyknosed Nuclei (%),[1],10%
same,Population Tubulin-Different-Phenotype (%),[1],32%
same,Total Cell Count,[1],478
same,Population Apoptotic (%),[2],44%
same,Population Fragmented Nuclei (%),[2],6%
same,Population Healthy Nuclei (%),[2],76%
same,Population Hoechst High Intensity Objects (%),[2],9%
same,Population Mitochondria Different-Phenotype (%),[2],65%
same,Population Mitotic Cells (%),[2],55%
same,Population Normal (%),[2],90%
same,Population Pyknosed Nuclei (%),[2],17%
same,Population Tubulin-Different-Phenotype (%),[2],26%
same,Total Cell Count,[2],333
same,Population Apoptotic (%),[3],41%
same,Population Fragmented Nuclei (%),[3],7%
same,Population Healthy Nuclei (%),[3],76%
same,Population Hoechst High Intensity Objects (%),[3],7%
same,Population Membrane Permeable-Phenotype (%),[3],0%
same,Population Mitochondria Different-Phenotype (%),[3],74%
same,Population Mitotic Cells (%),[3],58%
same,Population Normal (%),[3],92%
same,Population Pyknosed Nuclei (%),[3],15%
same,Population Tubulin-Different-Phenotype (%),[3],67%
same,Total Cell Count,[3],395
same,Population Apoptotic (%),[4],66%
same,Population Fragmented Nuclei (%),[4],5%
same,Population Healthy Nuclei (%),[4],72%
same,Population Hoechst High Intensity Objects (%),[4],10%
same,Population Mitochondria Different-Phenotype (%),[4],90%
same,Population Mitotic Cells (%),[4],33%
same,Population Normal (%),[4],89%
same,Population Pyknosed Nuclei (%),[4],21%
same,Population Tubulin-Different-Phenotype (%),[4],70%
same,Total Cell Count,[4],303
same,Population Apoptotic (%),[5],32%
same,Population Fragmented Nuclei (%),[5],10%
same,Population Healthy Nuclei (%),[5],76%
same,Population Hoechst High Intensity Objects (%),[5],5%
same,Population Membrane Permeable-Phenotype (%),[5],0%
same,Population Mitochondria Different-Phenotype (%),[5],29%
same,Population Mitotic Cells (%),[5],68%
same,Population Normal (%),[5],94%
same,Population Pyknosed Nuclei (%),[5],13%
same,Population Tubulin-Different-Phenotype (%),[5],19%
same,Total Cell Count,[5],609
same,Population Healthy Nuclei (%),[6],82%
same,Population Hoechst High Intensity Objects (%),[6],6%
same,Population Mitochondria Different-Phenotype (%),[6],43%
same,Population Mitotic Cells (%),[6],67%
same,Population Normal (%),[6],93%
same,Population Pyknosed Nuclei (%),[6],6%
same,Population Tubulin-Different-Phenotype (%),[6],11%
same,Total Cell Count,[6],479
same,Population Apoptotic (%),[7],41%
same,Population Fragmented Nuclei (%),[7],8%
same,Population Healthy Nuclei (%),[7],68%
same,Population Hoechst High Intensity Objects (%),[7],4%
same,Population Membrane Permeable-Phenotype (%),[7],0%
same,Population Mitochondria Different-Phenotype (%),[7],64%
same,Population Mitotic Cells (%),[7],58%
same,Population Normal (%),[7],95%
same,Population Pyknosed Nuclei (%),[7],23%
same,Population Tubulin-Different-Phenotype (%),[7],46%
same,Total Cell Count,[7],468
same,Population Apoptotic (%),[8],49%
same,Population Fragmented Nuclei (%),[8],3%
same,Population Healthy Nuclei (%),[8],76%
same,Population Hoechst High Intensity Objects (%),[8],6%
same,Population Membrane Permeable-Phenotype (%),[8],1%
same,Population Mitochondria Different-Phenotype (%),[8],76%
same,Population Mitotic Cells (%),[8],50%
same,Population Normal (%),[8],93%
same,Population Pyknosed Nuclei (%),[8],19%
same,Population Tubulin-Different-Phenotype (%),[8],47%
same,Total Cell Count,[8],378
same,Population Apoptotic (%),[9],18%
same,Population Fragmented Nuclei (%),[9],11%
same,Population Healthy Nuclei (%),[9],80%
same,Population Hoechst High Intensity Objects (%),[9],3%
same,Population Membrane Permeable-Phenotype (%),[9],1%
same,Population Mitochondria Different-Phenotype (%),[9],16%
same,Population Mitotic Cells (%),[9],81%
same,Population Normal (%),[9],96%
same,Population Pyknosed Nuclei (%),[9],7%
same,Population Tubulin-Different-Phenotype (%),[9],10%
same,Total Cell Count,[9],1012
same,Population Apoptotic (%),[10],30%
same,Population Fragmented Nuclei (%),[10],14%
same,Population Healthy Nuclei (%),[10],79%
same,Population Hoechst High Intensity Objects (%),[10],4%
same,Population Membrane Permeable-Phenotype (%),[10],0%
same,Population Mitochondria Different-Phenotype (%),[10],21%
same,Population Mitotic Cells (%),[10],69%
same,Population Normal (%),[10],95%
same,Population Pyknosed Nuclei (%),[10],5%
same,Population Tubulin-Different-Phenotype (%),[10],12%
same,Total Cell Count,[10],685
same,Population Apoptotic (%),[11],31%
same,Population Fragmented Nuclei (%),[11],9%
same,Population Healthy Nuclei (%),[11],73%
same,Population Hoechst High Intensity Objects (%),[11],3%
same,Population Membrane Permeable-Phenotype (%),[11],0%
same,Population Mitochondria Different-Phenotype (%),[11],47%
same,Population Mitotic Cells (%),[11],68%
same,Population Normal (%),[11],96%
same,Population Pyknosed Nuclei (%),[11],16%
same,Population Tubulin-Different-Phenotype (%),[11],19%
same,Total Cell Count,[11],641
same,Population Apoptotic (%),[12],55%
same,Population Fragmented Nuclei (%),[12],8%
same,Population Healthy Nuclei (%),[12],76%
same,Population Hoechst High Intensity Objects (%),[12],5%
same,Population Mitochondria Different-Phenotype (%),[12],66%
same,Population Mitotic Cells (%),[12],44%
same,Population Normal (%),[12],94%
same,Population Pyknosed Nuclei (%),[12],15%
same,Population Tubulin-Different-Phenotype (%),[12],28%
same,Total Cell Count,[12],525
